Measurements of several laboratories.
Each line is one published result; the experiments were not run side by side.
CDK4 with cyclin D3: Cyclin-dependent kinase 4, with cyclin D3 (CDK4, Homo sapiens, UniProt P11802)
CDK4 with cyclin D1: Cyclin-dependent kinase 4, with cyclin D1 (CDK4, Homo sapiens, UniProt P11802)
CDK4: Cyclin-dependent kinase 4 (CDK4, Homo sapiens, UniProt P11802)

`F[C@@H]1CCN(c2nccc(-c3cnn4ncccc34)n2)C1` gave a remaining binding of 92% (CDK4 with cyclin D3; binding; 1 µM).
`FC(F)(F)c1ccc2c(c1)nc(-c1cccnc1)n2C1CC1` has a remaining binding of 100% (CDK4 with cyclin D1; cell-free assay, competition with immobilised ligand; 1 µM).
With `C[C@@H]1CCN(c2nccc(-c3cnn4ncccc34)n2)C1` the remaining binding was 79% (CDK4; binding; 1 µM).
For `COc1cnc(Nc2cccc(S(N)(=O)=O)c2)nc1N1CCN(c2ccccc2)CC1`, the remaining binding was 78% (CDK4 with cyclin D1; binding, competition with immobilised ligand; 1 µM).
With `FC(F)(F)Oc1cccc(-c2cnc3ccc(-c4ccncc4)nn23)c1` the remaining binding was 81% (CDK4; cell-free assay, competition with immobilised ligand; 5 µM).
For `C=CC(=O)N1CCC(C(=O)NCC(=O)N2CCN(c3nc(-c4cnc(N)nc4C(F)F)nc(N4CCOCC4)n3)CC2)CC1`, the remaining binding was 100% (CDK4 with cyclin D3; binding, competition with immobilised ligand; 1 µM).
For `C[C@@H](c1ccc(-n2cnc3c(N)ncnc32)cc1)N1CCc2nn(C)c(Cc3ccccc3)c2C1=O`, the remaining binding was 68% (CDK4 with cyclin D3; binding, competition with immobilised ligand; 0.1 µM).
`CNC(=O)c1ccc(Nc2ncc(C(F)(F)F)c(NCc3nccnc3N(C)S(C)(=O)=O)n2)cc1` gave a remaining binding of 100% (CDK4; cell-free assay, competition with immobilised ligand; 0.1 µM).
With `O=C(Nc1c[nH]nc1C(=O)NC1CCNCC1)c1cc(F)cc(F)c1` the remaining binding was 66% (CDK4 with cyclin D1; binding, competition with immobilised ligand; 1 µM).
The remaining binding of `Nc1ncc2c(n1)-c1c([nH]c3ccc(C#CC4CC4)cc13)CCCC2` is reported as 93% (CDK4 with cyclin D3; binding, competition with immobilised ligand; 1 µM).
With `COc1ncc2cc3ccccc3nc2c1C#N` the remaining binding was 100% (CDK4 with cyclin D3; cell-free assay, competition with immobilised ligand; 5 µM).
With `CC(=O)N1CCC(c2ccc(C(=O)NC3=NCCN3)cc2C(F)(F)F)CC1` the remaining binding was 94% (CDK4 with cyclin D1; cell-free assay, competition with immobilised ligand; 1 µM).
`COc1cnc(Nc2cccc(S(N)(=O)=O)c2)nc1N1CCN(c2ccccc2)C(=O)C1` has a remaining binding of 87% (CDK4 with cyclin D3; binding, competition with immobilised ligand; 1 µM).
With `c1cncc(-c2cccc(Nc3nccc(NC4CCCCC4)n3)c2)c1` the remaining binding was 100% (CDK4; binding, competition with immobilised ligand; 10 µM).
The remaining binding of `CC(C)(O)c1cncc(-c2nc3ccc(F)cc3n2C2CC2)c1` is reported as 100% (CDK4 with cyclin D1; cell-free assay, competition with immobilised ligand; 1 µM).
The remaining binding of `Cc1cnn2ncc(-c3ccnc(N(C)C)n3)c2c1` is reported as 84% (CDK4 with cyclin D1; binding; 1 µM).
For `O=C(NCC1CCOCC1)c1n[nH]cc1NC(=O)c1c(F)cccc1F`, the remaining binding was 47% (CDK4 with cyclin D1; binding, competition with immobilised ligand; 1 µM).
`O=C(c1ccc(Nc2nccc(-c3cc4ccccc4s3)n2)cc1)N1CCC(N2CCCC2)CC1` has a remaining binding of 18% (CDK4 with cyclin D3; binding, competition with immobilised ligand; 1 µM).
With `c1cnn2ncc(-c3ccnc(N4CCC45COC5)n3)c2c1` the remaining binding was 68% (CDK4 with cyclin D3; binding; 1 µM).
`Cc1cnc(Nc2ccc(C(=O)N3CCC(N4CCCC4)CC3)cc2)nc1-c1cc2ccccc2s1` gave a remaining binding of 40% (CDK4; binding, competition with immobilised ligand; 1 µM).
For `CNC(=O)[C@@H]1CC[C@@H](n2c(-c3ccc4cnccc4c3)nc3ccc(C(=O)NCc4cccc(C(N)=O)c4)cc32)C1`, the remaining binding was 100% (CDK4 with cyclin D1; binding, competition with immobilised ligand; 1 µM).
With `CCCOc1ccc([C@@H]2[C@@H](C(=O)O)[C@H](c3ccc4c(c3)OCO4)CN2CC(=O)Nc2c(CC)cccc2CC)cc1` the remaining binding was 84% (CDK4; cell-free assay, competition with immobilised ligand; 1 µM).
`CN(C)c1nccc(-c2cnc3ncccn23)n1` has a remaining binding of 48% (CDK4 with cyclin D3; binding; 1 µM).
With `O=C(NCCCN1CCOCC1)c1ccc(Nc2ncc(Cl)c(-c3ccc(Cl)s3)n2)cc1` the remaining binding was 50% (CDK4; binding, competition with immobilised ligand; 1 µM).
For `N#CC1(c2ccccn2)CCN(Cc2cc(C(=O)N3CCCC3)c(=O)n3ccccc23)CC1`, the remaining binding was 100% (CDK4 with cyclin D1; cell-free assay, competition with immobilised ligand; 1 µM).
`COc1ccnn2ncc(-c3ccnc(N(C)C)n3)c12` gave a remaining binding of 95% (CDK4; binding; 1 µM).
`O=C(c1ccc(Nc2ncc(Cl)c(-c3ccc(Cl)s3)n2)cc1)N1CCC(N2CCCC2)CC1` gave a remaining binding of 0.1% (CDK4 with cyclin D1; binding, competition with immobilised ligand; 1 µM).
`N[C@@H]1CCN(c2nccc(-c3cnn4ncccc34)n2)C1` gave a remaining binding of 100% (CDK4 with cyclin D3; binding; 1 µM).
For `O=C1CCc2cc(Nc3cc(OC4CCOCC4)c([N+](=O)[O-])cc3Cl)ccc2N1`, the remaining binding was 81% (CDK4; cell-free assay, competition with immobilised ligand; 1 µM).
`O=C(NCCCN1CCOCC1)c1ccc(Nc2nccc(-c3cc4ccccc4s3)n2)cc1` gave a remaining binding of 72% (CDK4 with cyclin D3; binding, competition with immobilised ligand; 1 µM).
`CS(=O)(=O)NCC[C@H](NC(=O)c1cncc2c1cnn2-c1ccc(F)cc1)c1ccnc(S(C)(=O)=O)c1` has a remaining binding of 100% (CDK4 with cyclin D1; cell-free assay, competition with immobilised ligand; 1 µM).
With `O=C(c1ccc(Nc2ncc(Cl)c(-c3cc4ccccc4s3)n2)cc1)N1CCC(N2CCCC2)CC1` the remaining binding was 21% (CDK4; binding, competition with immobilised ligand; 1 µM).
With `CN(CCCC(F)(F)F)c1nccc(-c2cnn3ncccc23)n1` the remaining binding was 61% (CDK4 with cyclin D1; binding; 1 µM).
